According to ChEMBL document CHEMBL4622873, “Chlorosphaerolactylates A-D: Natural Lactylates of Chlorinated Fatty Acids Isolated from the Cyanobacterium Sphaerospermopsis sp. LEGE 00249” (2020):
Values after ≈ are worked out from the molar mass of the structure shown.

Assays:
Assay type in all cases: functional
[1] = system: Candida parapsilosis; assay: Fungicidal activity against Candida parapsilosis SMI416 by CLSI-based broth microdilution method; settings: Lodderomyces parapsilosis
Outline: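 C. parapsilosis SMI416, a clinical isolate from a bloodstream infection, revived on Mueller-Hinton agar at 37 °C from 25% (v/v) glycerol stocks held at -20 °C, then maintained at 4 °C. Media and solutions were made in ultrapure water and autoclaved at 121 °C for 15 min.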

[2] = system: Staphylococcus aureus; assay: Bactericidal activity against Staphylococcus aureus spa type t1333/S54F9 by CLSI-based broth microdilution method
Outline: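 S. aureus clinical isolate S54F9, revived on Mueller-Hinton agar at 37 °C from 25% (v/v) glycerol stocks held at -20 °C, then kept at 4 °C. Broth microdilution susceptibility test in 96-well plates, after which the upper wells were subcultured onto solid MSA agar to read the bactericidal endpoint.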

[3] = system: Staphylococcus hominis; assay: Antibiofilm activity against coagulase-negative Staphylococcus hominis FI31 incubated for 48 hrs by crystal violet staining-based method
Outline: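 Strain FI31 is a clinical isolate recovered from an infected prosthesis. Media and solutions were made in ultrapure deionized water and sterilized by autoclaving at 121 °C for 15 min.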

| Structure (SMILES) | MFC [1] [mM] | MBC [2] [mM] | MBIC50 [3] [mM] |
| --- | --- | --- | --- |
| C[C@H](OC(=O)CCCCC(Cl)CCCCCCCl)C(=O)O (some centres not stated) | 2.7 to 6 (≈ 921 to 2050 µg/mL) | 2.7 to 6 (≈ 921 to 2050 µg/mL) | 0.5 to 1.1 |
| CC(OC(=O)CCCCC(Cl)CCCCCC(Cl)Cl)C(=O)O (configuration not stated) | 2.7 to 6 (≈ 1010 to 2250 µg/mL) | 2.7 to 6 (≈ 1010 to 2250 µg/mL) | 0.5 to 1.1 |
| CCCCCCC(Cl)CCCCC(=O)OC(C)C(=O)O (configuration not stated) | 2.7 to 6 (≈ 828 to 1840 µg/mL) | 2.7 to 6 (≈ 828 to 1840 µg/mL) | 0.5 to 1.1 |
| CC(OC(=O)CCCCCCCCCCCCl)C(=O)O (configuration not stated) | 2.7 to 6 (≈ 828 to 1840 µg/mL) | 2.7 to 6 (≈ 828 to 1840 µg/mL) | 0.5 to 1.1 |
